Published values collected from several papers.
Protocols differ between the studies behind these lines.
Target: Serine/threonine-protein kinase PAK 3 (PAK3, Homo sapiens, UniProt O75914)

Compound	test	setting	remaining binding
O=C1NC(c2ccccn2)Sc2ccccc21 (centres unmarked)	cell-free assay, competition with immobilised ligand	1 µM	83%
Nc1ncc2c(n1)-c1c([nH]c3ccc(C#CC4CC4)cc13)CCCC2	binding, competition with immobilised ligand	1 µM	90%
C[C@@H](c1ccc(-n2cnc3c(N)ncnc32)cc1)N1CCc2nn(C)c(Cc3ccccc3)c2C1=O	binding, competition with immobilised ligand	0.1 µM	71%
C[C@H](c1cccc(C#N)c1)n1cc(Cl)cc(C(N)=O)c1=N	cell-free assay, competition with immobilised ligand	1 µM	88%
Cc1cnc(Nc2ccc(C(=O)N3CCC(N4CCCC4)CC3)cc2)nc1-c1cc2ccccc2s1	binding, competition with immobilised ligand	1 µM	23%
CN(C)c1nccc(-c2cnc3ncccn23)n1	binding	1 µM	100%
O=C(NCCCN1CCOCC1)c1ccc(Nc2nccc(-c3cc4ccccc4s3)n2)cc1	binding, competition with immobilised ligand	1 µM	71%
N[C@@H]1CCN(c2nccc(-c3cnn4ncccc34)n2)C1	binding	1 µM	99%
CCS(=O)(=O)c1cc2cc(C[C@](O)(CC(C)(C)c3ccc(F)cc3C(N)=O)C(F)(F)F)[nH]c2cn1	cell-free assay, competition with immobilised ligand	1 µM	100%
Cc1cnn2ncc(-c3ccnc(N(C)C)n3)c2c1	binding	1 µM	100%
O=C(NCC1CCOCC1)c1n[nH]cc1NC(=O)c1c(F)cccc1F	binding, competition with immobilised ligand	1 µM	100%
Cc1c(NC(=O)c2cc(C(N)=O)nc3cc(F)ccc23)c(C(F)(F)F)nn1Cc1ccc(C(C)(C)C)cc1	cell-free assay, competition with immobilised ligand	1 µM	100%
C[C@H]1CCN(c2nccc(-c3cnn4ncccc34)n2)C1	binding	1 µM	94%
COc1ncc2cc3ccccc3nc2c1C#N	cell-free assay, competition with immobilised ligand	5 µM	100%
COc1cnc(Nc2cccc(S(N)(=O)=O)c2)nc1N1CCN(c2ccccc2)C(=O)C1	binding, competition with immobilised ligand	1 µM	75%
O=C(NCCCN1CCOCC1)c1ccc(Nc2ncc(Cl)c(-c3ccc(Cl)s3)n2)cc1	binding, competition with immobilised ligand	1 µM	77%
CCC(=N\O)/C(C)=C/c1ccc(F)cc1	cell-free assay, competition with immobilised ligand	1 µM	89%
F[C@@H]1CCN(c2nccc(-c3cnn4ncccc34)n2)C1	binding	1 µM	100%
CS(=O)(=O)NCC[C@H](NC(=O)c1cncc2c1cnn2-c1ccc(F)cc1)c1ccnc(S(C)(=O)=O)c1	cell-free assay, competition with immobilised ligand	1 µM	100%
CN(CCCC(F)(F)F)c1nccc(-c2cnn3ncccc23)n1	binding	1 µM	100%
